≈ marks a conversion by molar mass, not a printed value. Calls of active or inactive are those of the source. The calls are words filed in the database; no cut-off is given here.
Experiments:
[1] = Cytotoxicity against mouse NIH/3T3 cells by GRE-Luciferase reporter gene assay; assay type: cell-based; conditions: nih3t3
Procedure, shortened: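 NIH3T3 cells carrying GRE-luciferase reporter stimulated with 10 nM SAG as Hh pathway agonist, used as counter-screen for nonspecific cytotoxicity.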

[2] = Inhibition of Wnt signaling (unknown origin) expressed in mouse L Wnt3A cells co-cultured with HEK293 cells after 48 hrs by Super-top flash reporter gene assay; assay type: cell-based; conditions: Homo sapiens, HEK293, 48 h
Procedure, shortened: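 Mouse L Wnt3A cells and HEK293 Super-Top Flash TCF-luciferase stable cells mixed 1:1, 12,000 cells/well, grown 24 h, then compound in DMSO diluted in DMEM added. After 48 h at 37°C, Bright-Glo luminescence read; IC50 from signal inhibition, geometric mean of at least two runs ± SEM; LGK974 standard in each run.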

[3] = molecular target: T1, Protein-serine O-palmitoleoyltransferase porcupine (Homo sapiens) (UniProt Q9H237); assay: Inhibition of porcupine (unknown origin) in HEK293T cells transfected with pLibin-WNT3A plasmid assessed as reduction in Wnt3A secretion into cell culture medium at 0.1 uM after 48 hrs by Western blot technique; assay type: cell-based; conditions: HEK-293T
T1 sequence (whole entry): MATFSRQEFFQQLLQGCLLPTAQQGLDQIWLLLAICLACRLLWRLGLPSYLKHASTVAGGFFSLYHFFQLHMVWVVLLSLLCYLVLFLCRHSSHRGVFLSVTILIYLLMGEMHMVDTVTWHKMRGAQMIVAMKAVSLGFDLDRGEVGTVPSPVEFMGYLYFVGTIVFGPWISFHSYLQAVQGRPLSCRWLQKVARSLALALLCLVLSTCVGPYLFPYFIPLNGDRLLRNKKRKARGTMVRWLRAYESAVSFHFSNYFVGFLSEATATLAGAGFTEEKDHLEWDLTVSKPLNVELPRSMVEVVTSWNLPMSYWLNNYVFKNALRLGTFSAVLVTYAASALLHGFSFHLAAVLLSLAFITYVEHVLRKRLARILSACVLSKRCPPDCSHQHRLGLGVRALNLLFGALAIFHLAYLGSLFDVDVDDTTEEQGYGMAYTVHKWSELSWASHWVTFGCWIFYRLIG
Procedure, shortened: (§1)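 HEK293T cells in 6-well plates at 60% confluence, transfected with 1 µg pLibin-WNT3A plasmid or vehicle and treated at the same time with 0.1 µM compound. After 48 h, culture supernatant and cell lysate (40-50 µg protein) separated by SDS-PAGE, blotted to PVDF and probed for Wnt3A.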

[4] = Half life in mouse liver microsomes at 1 uM preincubated for 10 mins followed by NADPH addition measured for 30 to 60 mins by LC-MS/MS analysis; assay type: ADME
Procedure, shortened: (§2)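 Liver microsomes (mouse or human, 0.2 mg/mL) with 1 µM substrate in 100 mM phosphate pH 7.4, preincubated 10 min, then started with 1 mM NADPH. Sampled at 0, 30, 60 min, quenched in cold acetonitrile with internal standard, LC-MS/MS. t1/2 from ln % remaining slope; scaled with 20 mg protein/g liver, liver 87.5 (mouse) or 25.7 (human) g/kg.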

[5] = Effect on Wnt3A level in HEK293T cells transfected with pLibin-WNT3A plasmid at 0.1 uM after 48 hrs by Western blot technique; assay type: cell-based; conditions: human, hek-293t; procedure, shortened: as §1
[6] = Half life in human liver microsomes at 1 uM preincubated for 10 mins followed by NADPH addition measured for 30 to 60 mins by LC-MS/MS analysis; assay type: ADME; procedure, shortened: as §2
[7] = Chemical stability in simulated gastric fluid assessed as compound remaining at 200 uM at 40 degC after 24 hrs by HPLC technique; assay type: physicochemical; conditions: read-out: Stability
Procedure, shortened: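 Compound at 200 µM in simulated gastric fluid (3.8 mL conc. HCl diluted to 1000 mL water), held at 40°C for 24 h; percent remaining reported.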

[8] = Stability in rat plasma assessed as compound remaining at 1 uM after 8 hrs by LC-MS/MS analysis; assay type: ADME, cell-free; conditions: read-out: Stability
Procedure, shortened: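 Compound at 1 µM incubated in blank rat plasma for 8 h, deproteinized with acetonitrile plus internal standard, centrifuged, supernatant measured by LC-MS/MS; percent remaining.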

[9] = Intrinsic clearance in human liver microsomes at 1 uM preincubated for 10 mins followed by NADPH addition measured for 30 to 60 mins by LC-MS/MS analysis; assay type: ADME; conditions: read-out: CLH; procedure, shortened: as §2
[10] = Thermodynamic solubility of the compound in FaSSIF at 4 mg/ml at pH 6.5 after overnight incubation by LC-MS/MS analysis; assay type: physicochemical; conditions: read-out: Therm_solubility
Procedure, shortened: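 4 mg/mL suspension in FaSSIF (pH 6.5) shaken 1 h, then equilibrated overnight at room temperature; supernatant after centrifugation quantified by LC-MS/MS.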

[11] = Intrinsic clearance in mouse liver microsomes at 1 uM preincubated for 10 mins followed by NADPH addition measured for 30 to 60 mins by LC-MS/MS analysis; assay type: ADME; conditions: read-out: CLH; procedure, shortened: as §2
[12] = test system: Wnt3A; assay: Potency index, ratio of LGK974 IC50 to compound IC50 for Wnt signaling (unknown origin) expressed in mouse L Wnt3A cells co-cultured with HEK293; assay type: cell-based; conditions: Homo sapiens
[13] = Cmax in Sprague-Dawley rat plasma at 2 mg/kg, iv by LC-MS/MS analysis; assay type: ADME, organism-based; parameters: dose 2 mg/kg, route intravenous
Procedure, shortened: (§3)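 Male Sprague-Dawley rats (200-250 g), fasted 12 h before dosing, food returned ~4 h post-dose. Solution at 1 mg/mL in NMP/Tween80/PEG400/water (10/1/50/39) given by tail vein at 2 mL/kg or oral gavage at 10 mL/kg. Plasma from timed blood samples precipitated with cold acetonitrile plus internal standard, measured by LC-MS/MS; noncompartmental PK parameters.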

[14] = test system: Rattus norvegicus; assay: AUC (0 to 24 hrs) in Sprague-Dawley rat plasma at 2 mg/kg, iv by LC-MS/MS analysis; assay type: ADME, organism-based; parameters: dose 2 mg/kg, time < 24 hr, route intravenous; conditions: in vivo; procedure, shortened: as §3
[15] = Oral bioavailability in Sprague-Dawley rat at 10 mg/kg by LC-MS/MS analysis; assay type: ADME, organism-based; conditions: in vivo; procedure, shortened: as §3
[16] = Tmax in Sprague-Dawley rat plasma at 10 mg/kg, po by LC-MS/MS analysis; assay type: ADME, organism-based; procedure, shortened: as §3
[17] = Half life in Sprague-Dawley rat at 2 mg/kg, iv by LC-MS/MS analysis; assay type: ADME, organism-based; conditions: in vivo; procedure, shortened: as §3
[18] = Half life in Sprague-Dawley rat at 10 mg/kg, po by LC-MS/MS analysis; assay type: ADME, organism-based; conditions: in vivo; procedure, shortened: as §3
[19] = Volume of distribution at steady state in Sprague-Dawley rat at 2 mg/kg, iv by LC-MS/MS analysis; assay type: ADME, organism-based; conditions: in vivo, read-out: Vdss; procedure, shortened: as §3
[20] = Cmax in Sprague-Dawley rat plasma at 10 mg/kg, po by LC-MS/MS analysis; assay type: ADME, organism-based; parameters: dose 10 mg/kg, route oral; procedure, shortened: as §3
[21] = AUC (0 to 24 hrs) in Sprague-Dawley rat plasma at 10 mg/kg, po by LC-MS/MS analysis; assay type: ADME, organism-based; parameters: dose 10 mg/kg, time < 24 hr, route oral; procedure, shortened: as §3

Compound	Activity [1]	IC50 [2] [nM]	further results
Cc1cc(-c2ncc(CC(=O)Nc3ccc4c(c3)Cc3ccccc3-4)cc2C)ccn1	Non-toxic	2.5	
Cc1cc(-c2ccc(CC(=O)Nc3ccc4c(c3)oc3ccccc34)cc2)ccn1	Non-toxic	9	
O=C(Cc1ccc2c(c1)Cc1ccccc1-2)Nc1ccc(-c2cnccn2)cn1	Non-toxic	454	
Cc1cc(-c2ccc(CC(=O)Nc3ccc4c(c3)C(=O)c3ccccc3-4)cc2)ccn1	Non-toxic	0.45	inhibition [3]: Active; half-life at 1 µM [4]: 0.2 h; Activity [5]: Non-toxic; half-life at 1 µM [6]: 0.2 h; remaining at 24 h, 200 µM [7]: 99%; remaining at 8 h, 1 µM [8]: 100%; CLint scaled at 1 µM [9]: 149 mL/min/kg; solubility thermodynamic [10]: < 1 µg/mL; CLint scaled at 1 µM [11]: 508 mL/min/kg; Ratio IC50 [12]: 2
Cc1cc(-c2ncc(CC(=O)Nc3ccc4c(c3)C(=O)c3ccccc3-4)cc2C)ccn1	Non-toxic	2.8	
Cc1cc(-c2ncc(CC(=O)Nc3ccc(-c4cnccn4)cn3)cc2C)ccn1 [WNT-974]		0.9	inhibition [3]: Active; Activity [5]: Non-toxic
O=C(Cc1ccc2c(c1)C(=O)c1ccccc1-2)Nc1ccc(-c2cnccn2)cn1	Non-toxic	> 1000	
O=C(Cc1ccc2c(c1)Cc1ccccc1-2)Nc1ccc(-c2cccnc2)cc1	Non-toxic	231	
O=C(Cc1ccc2c(c1)C(=O)c1ccccc1-2)Nc1ccc(-c2cccnc2)cc1	Non-toxic	> 1000	
Cc1cc(-c2ccc(CC(=O)Nc3ccc4c(c3)C(F)(F)c3ccccc3-4)cc2)ccn1	Non-toxic	3.5	
Cc1cc(-c2ccc(CC(=O)Nc3ccc4c(c3)Cc3ccccc3-4)cc2)ccn1	Non-toxic	1.4	
O=C(Cc1ccc2c(c1)oc1ccccc12)Nc1ccc(-c2cccnc2)cc1	Non-toxic	544	
O=C(Cc1ccc2c(c1)oc1ccccc12)Nc1ccc(-c2cnccn2)cn1	Non-toxic	136	
Cc1cc(-c2ncc(CC(=O)Nc3ccc4c(c3)oc3ccccc34)cc2C)ccn1	Non-toxic	13	
Cc1cc(-c2ncc(CC(=O)Nc3ccc4c5ccccc5n(C)c4c3)cc2C)ccn1	Non-toxic	49	
Cc1cc(-c2ncc(CC(=O)Nc3ccc4c(c3)C(F)(F)c3ccccc3-4)cc2C)ccn1	Non-toxic	2.7	
Cc1cc(-c2ccc(CC(=O)Nc3ccc4c(c3)[nH]c3ccccc34)cc2)ccn1	Non-toxic	2.3	Cmax [13]: 1950 ng/mL; inhibition [3]: Active; half-life at 1 µM [4]: 1.52 h; AUC [14]: 7442 ng·h/mL; Activity [5]: Non-toxic; half-life at 1 µM [6]: 0.717 h; remaining at 24 h, 200 µM [7]: 100%; remaining at 8 h, 1 µM [8]: 100%; bioavailability [15]: 30%; Tmax [16]: 1 h; CLint scaled at 1 µM [9]: 41 mL/min/kg; half-life [17]: 2.5 h; solubility thermodynamic [10]: 2 µg/mL (≈ 5.11 µM); half-life [18]: 3.1 h; Vd [19]: 2.7 L/kg; Cmax [20]: 2880 ng/mL; AUC(0-t) at 24 h [21]: 11300 ng·h/mL; CLint scaled at 1 µM [11]: 67 mL/min/kg
Cc1cc(-c2ncc(CC(=O)Nc3ccc4c(c3)[nH]c3ccccc34)cc2C)ccn1	Non-toxic	2.6	
Cc1cc(-c2ccc(CC(=O)Nc3ccc4c5ccccc5n(C)c4c3)cc2)ccn1	Non-toxic	191	

From ChEMBL document CHEMBL3758157, “Design, synthesis, and evaluation of potent Wnt signaling inhibitors featuring a fused 3-ring system” (Eur J Med Chem, 2016)
